Laboratory results as given in ChEMBL document CHEMBL4152216, “Syntheses and anti-pancreatic cancer activities of rakicidin A analogues” (Eur J Med Chem, 2018).

Key:
[1] = test system: PANC-1; experiment: Inhibition of cancer stem cell population of human PANC1 cells assessed as CD24+/CD44+/ESA+ cell population level at 0.15 uM after 48 hrs by flow cytometric analysis (reference value: 1.7%); assay type: functional; parameters: scale not given: the % may be the effect or the level left
[2] = test system: PANC-1; experiment: Selectivity index, ratio of IC50 against human PANC1 cells under normoxic condition to IC50 for human PANC1 cells under hypoxic condition; assay type: functional
Summary of the method: (§1)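 Hypoxic selectivity index is IC50 (normoxia)/IC50 (hypoxia). Both IC50s come from the 72 h MTT assay in the same cell line, run under normoxia (37 °C, 5% CO2) or a sealed 1% O2/5% CO2/94% N2 chamber, each the mean of three independent experiments.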

[3] = test system: ASPC1; experiment: Selectivity index, ratio of IC50 against human Aspc-1 cells under normoxic condition to IC50 for human Aspc-1 cells under hypoxic condition; assay type: functional; summary of the method: as §1
[4] = test system: PaTu 8988t; experiment: Selectivity index, ratio of IC50 against human PA-TU-8988T cells under normoxic condition to IC50 for human PA-TU-8988T cells under hypoxic condition; assay type: functional; summary of the method: as §1
[5] = test system: PANC-1; experiment: Cytotoxicity against human PANC1 cells after 72 hrs under hypoxic condition by MTT assay; assay type: functional, cell-based; details: PANC-1, 72 h
Summary of the method: (§2)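 PANC-1, PATU8988T and ASPC-1 cells were grown in DMEM with 10% FBS at 37 °C and 5% CO2, then seeded at 4000 cells/well. Compounds were added at various concentrations after 6 h. Normoxic plates stayed at 37 °C, 5% CO2. Hypoxic plates went into a chamber purged 10 min with 5% CO2/1% O2/94% N2, sealed, at 37 °C. After 72 h, MTT was added for 4 h, formazan dissolved in DMSO and read at 570 nm. IC50 is the mean ± SD of three independent experiments.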

[6] = biological target: T1, Aldehyde dehydrogenase, mitochondrial (Homo sapiens) (UniProt P05091); experiment: Inhibition of ALDH in human PANC1 cells assessed as aldefluor positive cells at 0.2 uM after 72 hrs by aldefluor assay (reference value: 12.5%); assay type: cell-based; parameters: scale not given: the % may be the effect or the level left
T1 sequence (whole entry): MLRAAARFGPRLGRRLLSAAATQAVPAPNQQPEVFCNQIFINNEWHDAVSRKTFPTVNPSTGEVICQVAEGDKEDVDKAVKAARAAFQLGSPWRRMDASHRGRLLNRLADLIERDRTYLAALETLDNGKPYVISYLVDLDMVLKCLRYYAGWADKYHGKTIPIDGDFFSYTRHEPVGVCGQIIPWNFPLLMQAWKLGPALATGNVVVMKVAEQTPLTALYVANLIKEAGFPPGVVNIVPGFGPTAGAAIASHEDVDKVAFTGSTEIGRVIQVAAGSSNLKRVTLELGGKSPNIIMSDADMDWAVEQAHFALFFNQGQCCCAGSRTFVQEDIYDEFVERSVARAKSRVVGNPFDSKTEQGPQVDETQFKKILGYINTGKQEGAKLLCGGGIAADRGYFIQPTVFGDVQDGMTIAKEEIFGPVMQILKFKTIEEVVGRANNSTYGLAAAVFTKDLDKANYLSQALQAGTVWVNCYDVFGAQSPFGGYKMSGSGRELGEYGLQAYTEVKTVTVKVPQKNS
Summary of the method: (§3)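 PANC-1 cells were seeded at 5×10^4 cells/well and exposed after 6 h to compound (0.2 µM; ADR 0.5 µM) for 72 h. Living cells were suspended in assay buffer and incubated with Aldefluor substrate for 60 min at 37 °C. A parallel sample received substrate plus the ALDH inhibitor DEAB as negative control. Readout was percentage of ALDH+ cells, mean ± SEM, n = 3.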

[7] = test system: PaTu 8988t; experiment: Cytotoxicity against human PA-TU-8988T cells after 72 hrs under normoxic condition by MTT assay; assay type: functional, cell-based; summary of the method: as §2
[8] = test system: PANC-1; experiment: Cytotoxicity against human PANC1 cells after 72 hrs under normoxic condition by MTT assay; assay type: functional, cell-based; details: PANC-1, 72 h; summary of the method: as §2
[9] = test system: ASPC1; experiment: Cytotoxicity against human Aspc-1 cells after 72 hrs under normoxic condition by MTT assay; assay type: functional, cell-based; details: ASPC1, 72 h; summary of the method: as §2
[10] = test system: ASPC1; experiment: Cytotoxicity against human Aspc-1 cells after 72 hrs under hypoxic condition by MTT assay; assay type: functional, cell-based; details: ASPC1, 72 h; summary of the method: as §2
[11] = test system: PANC-1; experiment: Antitumor activity against human PANC1 cells xenografted in BALB/c nude mouse assessed as reduction in tumor initiating cell frequency at 0.1 to 0.25 uM measured after 7 days; assay type: functional
Summary of the method: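 PANC-1 cells were treated in vitro with compound (ADR at 0.5 µM) for 48 h, collected, and injected subcutaneously at limiting cell doses into 5-week-old female BALB/c nude mice. Tumor formation rate was scored after 7 days. Tumor-initiating frequency was derived by limiting-dilution analysis with Poisson statistics against vehicle.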

[12] = biological target: T1, Aldehyde dehydrogenase, mitochondrial (Homo sapiens); experiment: Inhibition of ALDH in human PANC1 cells assessed as aldefluor positive cells at 0.2 uM after 72 hrs in presence of DEAB by aldefluor assay (reference value: 0.455%); assay type: cell-based; parameters: scale not given: the % may be the effect or the level left; summary of the method: as §3
[13] = test system: PANC-1; experiment: Inhibition of tumorsphere formation in human PANC1 cells assessed as reduction in number of tumor spheres at 0.25 uM after 7 days; assay type: functional
Summary of the method: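 Tumorsphere formation: single-cell PANC-1 suspensions were plated in ultra-low-attachment wells at 2,000 cells/mL in Complete MammoCult medium, with compound at 0.25 µM. Tumorspheres were counted after 7 days. Three repeats, mean ± SEM.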

[14] = test system: PaTu 8988t; experiment: Cytotoxicity against human PA-TU-8988T cells after 72 hrs under hypoxic condition by MTT assay; assay type: functional, cell-based; summary of the method: as §2

SMILES	Activity [1] [%]	Ratio IC50 [2]	Ratio IC50 [3]	Ratio IC50 [4]	IC50 [5] [nM]	Activity [6] [%]	IC50 [7] [nM]	IC50 [8] [nM]	IC50 [9] [nM]	IC50 [10] [nM]	fold change (FC) [11]	Activity [12] [%]	fold change (FC) [13]	IC50 [14] [nM]
CC(=O)O[C@H]1C(=O)[C@@]2(C)[C@H]([C@H](OC(=O)c3ccccc3)[C@]3(O)C[C@H](OC(=O)[C@H](O)[C@@H](NC(=O)c4ccccc4)c4ccccc4)C(C)=C1C3(C)C)[C@]1(OC(C)=O)CO[C@@H]1C[C@@H]2O [PACLITAXEL]	1.6													
C=C1/C=C/C(=O)N(C)CC(=O)N[C@@H]([C@H](O)C(N)=O)C(=O)O[C@@H]([C@H](C)CCCCCCCCCCCC(C)C)[C@H](C)C(=O)N1	0.43	5.24	8.4	7.54	42	0.46	240	220	680	82	4.7	0.544	4	33
CCCCCCCCCCCCCC[C@@H](C)[C@@H]1OC(=O)[C@H](CC(=O)NC2CC2)NC(=O)CN(C)C(=O)/C=C/[C@H](CO)NC(=O)[C@H]1C					> 10000			> 10000						
C=C1/C=C/C(=O)N(CCCCCC)CC(=O)N[C@@H]([C@H](O)C(=O)OC)C(=O)O[C@@H]([C@H](C)CCCCCCCCCCCC(C)C)[C@H](C)C(=O)N1		>7.11			7000			> 50000						
C=C1/C=C/C(=O)N(C)C(C)C(=O)N[C@@H]([C@H](O)C(=O)OC)C(=O)O[C@@H]([C@H](C)CCCCCCCCCCCC(C)C)[C@H](C)C(=O)N1 (single isomer, unassigned; 1d)		8.34	7.87	2.86	79		1100	660	3200	400				380
C=C1/C=C/C(=O)N(C)CC(=O)O[C@@H](CCCCCCCCCCCCC)[C@H](C)C(=O)[C@](C)(O)C(=O)NCC(=O)N1		43.33			15			650						
C=C1/C=C/C(=O)N(C)CC(=O)N[C@@H](CCC(=O)OC)C(=O)O[C@@H]([C@H](C)CCCCCCCCCCCCCC)[C@H](C)C(=O)N1		3.54			300			1100						
C=C1/C=C/C(=O)N(C)CC(=O)N[C@@H](CC(=O)NC)C(=O)O[C@@H]([C@H](C)CCCCCCCCCCCCCC)[C@H](C)C(=O)N1	0.33	4.44	10.98	4.42	38		260	170	500	46				60
C=C1/C=C/C(=O)N(C)CC(=O)N[C@@H]([C@H](O)C(=O)OC)C(=O)O[C@@H]([C@H](C)CCCCCCCCCCCC(C)C)[C@H](C)C(=O)N1	0.83	2.98	3.63	3.91	90		450	270	540	150				120
C=C1/C=C/C(=O)N(C)CC(=O)N[C@@H](C)C(=O)O[C@@H]([C@H](C)CCCCCCCCCCCCCC)[C@H](C)C(=O)N1		4.04			270			1100						
C=C1/C=C/C(=O)N(C)CC(=O)N[C@@H](CC(=O)OC)C(=O)O[C@@H]([C@H](C)CCCCCCCCCCCC(C)C)[C@H](C)C(=O)N1	1.2	2.36	0.59	5.03	48		360	110	360	600				73
